The source of these data is ChEMBL document CHEMBL4732130, “Synthesis and characterization of 1,2,4-triazolo[1,5-a]pyrimidine-2-carboxamide-based compounds targeting the PA-PB1 interface of influenza A virus polymerase” (Eur J Med Chem, 2021).

pEC50, pIC50: −log10 of the molar value. ≈ marks a conversion by molar mass, not a printed value. Where “and” joins values, the source holds several entries; their conditions need not be identical. Equal entries are not always repeated.

Data set [1] can be described thus: Inhibition of Influenza A virus 6His-tagged PA (239 to 716 residues)/GST-tagged PB1 (1 to 25 residues) expressed in Escherichia coli BL21 pLysS protein-protein interaction using 3,3',5,5'tetramethylbenzedine as substrate by ELISA.
The subject of data set [2] is MDCK. Kind of data set: (§1) Cytotoxicity against dog MDCK cells assessed as reduction in cell viability incubated for 48 hrs by MTT assay. Type of data set: cell-based, Canis lupus familiaris. As to conditions: mdck, 48 h. The gist of the method: (§2)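 MDCK cells seeded at 2 × 10^4/well and grown 24 h, then given serial compound dilutions in DMEM with 10% FBS (DMSO control) for 48 h at 37 °C. MTT (5 mg/mL stock) added for 4 h, cells solubilised overnight, OD read at 620 nm. […] Mean ± SD of ≥3 independent experiments in duplicate.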

The subject of data set [3] is Influenza A virus. Put plainly: Antiviral activity against Influenza A virus A/PR/8/34 (H1N1) infected in MDCK cells assessed as reduction in plaque formation treated 1 hr post viral infection and measured after 48 hrs post-infection by toluidine blue staining based plaque reduction assay. The following applies: A/Puerto Rico/8/1934(H1N1). Type of data set: functional, organism-based.

Data set [4] is described as follows: Cytotoxicity in dog MDCK cells assessed as reduction in cell viability incubated for 24 to 120 hrs by MTT assay. Type of data set: cell-based, Canis lupus familiaris. As to conditions: time 24-120 hrs.
Data set [5] can be described thus: Equilibrium solubility of the compound in phosphate buffer at pH 7.4 incubated for 2 hrs. The format is physicochemical. The following applies: for solubility: buffer, pH 7.4, 2 h, 2 h; for solubility thermodynamic at 2 h: phosphate buffer, pH 7.4.
Data set [6] is described as follows: as §1. Type of data set: cell-based, Canis lupus familiaris. As to conditions: MDCK cells. The method, boiled down:
as §2

The target in data set [7] is RNA-directed RNA polymerase (Influenza A virus (strain A/Puerto Rico/8/1934 H1N1), UniProt P03428+P03431+P03433). Put plainly: Inhibition of RdRP activity in Influenza A virus A/PR/8/34 (H1N1) infected in HEK293T cells co-transfected with NP/PA/PB1/PB2/pPolI-Flu-ffLuc/pRL-SV40 incubated for 24 hrs by minireplicon based dual luciferase assay. Type of data set: cell-based, Influenza A virus (A/Puerto Rico/8/1934(H1N1)). The method, boiled down: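 HEK293T cells (2 × 10^5/well) plated overnight, then calcium-phosphate transfected with PB1, PB2, PA and NP plasmids (100 ng each), pPolI-Flu-ffLuc reporter (50 ng; WSN segment 8 noncoding ends) and pRL-SV40 (50 ng), with compound or DMSO present. Medium replaced at 5 h with compound-containing DMEM. Dual luciferase read at 24 h. Firefly normalised to Renilla, DMSO set as 100% polymerase activity.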

Data set [8] is described as follows: Metabolic stability in human liver microsomes assessed as compound remaining at 10 uM preincubated for 5 mins followed by NADPH addition and measured after 60 mins by LC-MS/MS analysis. Type of data set: ADME, Microsome. The following applies: time 65 min, read-out: Stabilty. The method, boiled down:
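Compound at 10 µM preincubated 5 min at 37 °C with human liver microsomes (1 mg/mL) in 0.1 M phosphate, pH 7.4. Reaction started with 2 mM NADPH. Samples taken at 0, 10, 20, 40 and 60 min, quenched in cold acetonitrile containing labetalol internal standard, and centrifuged. Analysed by LC-MS/MS (Q-TOF) for percent unchanged compound and metabolites. Half-life and intrinsic clearance estimated.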

The nature of data set [9]: Protein binding in human plasma assessed as unbound fraction at 5 uM incubated for 4 hrs by UPLC/MS-MS based rapid equilibrium dialysis method. The format is ADME, cell-free. The method, boiled down:
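Compound at 5 µM in human plasma, dialysed against buffer by rapid equilibrium dialysis for 4 h at 37 °C. Chamber aliquots matrix-matched, precipitated with acetonitrile, and quantified by UPLC-MS/MS peak areas.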

`Cc1cc(-c2ccccc2)n2nc(C(=O)Nc3sc4c(c3C(N)=O)CCC4)nc2n1` had a pIC50 in [1] of 5.21. The CC50 in data set [2] was greater than 250 µM. The pEC50 in data set [3] was 4.66.

For the compound `Cc1cc(-c2ccccc2)n2nc(C(=O)Nc3c(C(N)=O)sc4ncccc34)nc2n1`, the pIC50 in data set [1] is 5.48. Besides, the CC50 in [2] is greater than 250 µM. Also, the pEC50 in data set [3] was less than 4.00.

In data set [1], `Cc1cc(-c2ccccc2)n2nc(C(=O)Nc3sc(C)c(C)c3C(N)=O)nc2n1` gave a pIC50 of less than 3.70. Also, in data set [2], the CC50 was greater than 250 µM. Further, the negative logarithm of the EC50 (pEC50) in data set [3] was less than 4.30.

`Cc1cc(-c2ccccc2)n2nc(C(=O)Nc3c(C(N)=O)sc4ccccc34)nc2n1` had a pIC50 in data set [1] of less than 3.70. Further, the CC50 in data set [2] is greater than 250 µM. Besides, the pEC50 in [3] was 4.66.

With `Cc1cc(-c2ccccc2)n2nc(C(=O)Nc3sc4ccccc4c3C(N)=O)nc2n1`, in data set [1], the pIC50 is less than 3.70. Further, the CC50 in data set [2] is greater than 250 µM. Moreover, the pEC50 in data set [3] was 4.31.

In the case of `COc1ccc(C(=O)Nc2nc3n(n2)C(c2ccccc2)C=C(C)N3)cc1` (stereo not given), the pEC50 in data set [3] is less than 4.00. The cytotoxic concentration (CC50) in [4] was greater than 250 µM.

In turn, `Cc1cc(-c2ccccc2)nc2nc(C(=O)Nc3c(C(N)=O)sc4ncccc34)nn12` had a pIC50 in data set [1] of less than 3.70. Moreover, the CC50 in [2] was 51 µM. In addition, the pEC50 in data set [3] was 4.37.

As for `Cc1cc(-c2ccccc2)n2nc(C(=O)Nc3ccccc3C(N)=O)nc2n1`, the solubility in data set [5] was 17.6 uM and 6.55 ug ml-1. Also, in data set [1], the pIC50 is 4.96. Also, the CC50 in data set [2] was greater than 250 µM. Further, in [3], the pEC50 was less than 4.00.

The compound `Cc1cc(-c2ccccc2)n2nc(C(=O)Nc3sc4c(c3C(=O)Nc3ccccn3)CCCCC4)nc2n1` gave a pIC50 in data set [1] of 4.64. Besides, in data set [2], the CC50 was greater than 250 µM. Further, in [3], the pEC50 is 4.32.

In turn, `COc1cc2nc(N3CCN(C(=O)c4ccco4)CC3)nc(N)c2cc1OC` [PRAZOSIN] came in with a thermodynamic solubility at 2 h in data set [5] of 62.8 µM (≈ 24.1 µg/mL).

Consider `Cc1cc(-c2ccccc2)n2nc(C(=O)Nc3sc4c(c3C(=O)O)CCCCC4)nc2n1`, for which, in [1], the pIC50 is 4.72. Moreover, in data set [2], the cytotoxic concentration (CC50) was greater than 250 µM. In addition, the pEC50 in [3] is 4.30.

As for `Cc1cc(-c2ccccc2)n2nc(C(=O)Nc3c(C(N)=O)sc4c3CCCCC4)nc2n1`, the pIC50 in [1] was less than 3.70. In data set [2], the CC50 turned out to be 90 µM. In data set [3], the pEC50 is less than 4.30.

In [1], `Cc1cc(-c2ccccc2)nc2nc(C(=O)Nc3sc4c(c3C(=O)O)CCCCC4)nn12` had a pIC50 of 4.74. Also, in [2], the CC50 was greater than 250 µM. Moreover, the pEC50 in data set [3] is 4.15.

As to `NC(=O)c1ncn([C@@H]2O[C@H](CO)[C@@H](O)[C@H]2O)n1` [RIBAVIRIN], the CC50 at 48 h in data set [6] is greater than 250 µM. The values for the pEC50 in [7] and in [3] were 4.62 and 5.00, respectively.

`Cc1cc(-c2ccccc2)n2nc(C(=O)Nc3nc4ccccc4s3)nc2n1` showed a pIC50 in [1] of 4.68. The cytotoxic concentration (CC50) in [2] is greater than 250 µM. The pEC50 in data set [3] was less than 4.30.

Turning to `CC(=O)[C@H]1CC[C@H]2[C@@H]3CCC4=CC(=O)CC[C@]4(C)[C@H]3CC[C@]12C` [PROGESTERONE], the thermodynamic solubility at 2 h in [5] was found to be 6.5 µM (≈ 2.04 µg/mL).

In the case of `Cc1cc(-c2ccccc2)n2nc(C(=O)Nc3ccsc3C(N)=O)nc2n1`, the negative logarithm of the IC50 (pIC50) in data set [1] was 4.51. In [6], the CC50 at 48 h came to 250 µM. Also, in data set [3], the pEC50 is 4.37.

With `Cc1cc(-c2ccccc2)nc2nc(C(=O)Nc3ccccc3C(N)=O)nn12`, the solubility in data set [5] was 82.2 uM and 30.6 ug ml-1. Besides, in [1], the pIC50 is 5.15. Moreover, the remaining at 1 h, 10 µM in data set [8] amounted to 76%. For the same compound, the CC50 in [2] was greater than 250 µM. The Fu in [9] is 22.45%. In addition, the pEC50 in data set [7] is 5.24; in data set [3], 4.51.

Take `Cc1cc(-c2ccccc2)n2nc(C(=O)Nc3sc4c(c3C(N)=O)CCCC4)nc2n1`: the pIC50 in [1] is 4.82. Further, the CC50 in data set [2] was greater than 250 µM. In data set [3], the negative-log EC50 (pEC50) is 4.49.

In data set [1], `Cc1cc(-c2ccccc2)nc2nc(C(=O)Nc3ccsc3C(N)=O)nn12` had a pIC50 of 4.30. The CC50 in [2] turned out to be 240 µM. The pEC50 in data set [3] is less than 4.00.

As for `CCC1CCc2c(sc(NC(=O)c3nc4nc(C)cc(-c5ccccc5)n4n3)c2C(N)=O)C1` (stereo not given), the pIC50 in [1] is less than 3.70. Besides, in [2], the CC50 was greater than 250 µM. Also, the pEC50 in data set [3] is 4.82.

Consider `Cc1cc(-c2ccccc2)nc2nc(C(=O)Nc3nc4ccccc4s3)nn12`, for which the pIC50 in data set [1] is less than 3.70. In [2], the CC50 was 233 µM.
